Data published in ChEMBL document CHEMBL2375324 (Bioorg Med Chem, 2013).

Legend:
Bcr/Abl fusion protein = Bcr/Abl fusion protein (Homo sapiens, UniProt P00519); assay: Inhibition of Bcr-Abl kinase (unknown origin) after 30 mins by HTRF assay; type: protein assay
K562 = assay: Antiproliferative activity against human K562 cells after 48 hrs by MTT assay; type: functional, cell-based; conditions: K562, 48 h
Procedure, shortened: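 Exponentially growing K562 cells were seeded at 1 × 10⁴ cells/well and preincubated 24 h at 37 °C. They were then exposed to the compounds at various concentrations for 48 h. MTT (5 mg/mL solution) was added for 4 h at 37 °C, the supernatant was removed, and formazan was dissolved in DMSO. Absorbance was read at 490 nm, and IC₅₀ is reported in µM.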

Sequence of Bcr/Abl fusion protein (P00519 whole entry, the tested form may be a part): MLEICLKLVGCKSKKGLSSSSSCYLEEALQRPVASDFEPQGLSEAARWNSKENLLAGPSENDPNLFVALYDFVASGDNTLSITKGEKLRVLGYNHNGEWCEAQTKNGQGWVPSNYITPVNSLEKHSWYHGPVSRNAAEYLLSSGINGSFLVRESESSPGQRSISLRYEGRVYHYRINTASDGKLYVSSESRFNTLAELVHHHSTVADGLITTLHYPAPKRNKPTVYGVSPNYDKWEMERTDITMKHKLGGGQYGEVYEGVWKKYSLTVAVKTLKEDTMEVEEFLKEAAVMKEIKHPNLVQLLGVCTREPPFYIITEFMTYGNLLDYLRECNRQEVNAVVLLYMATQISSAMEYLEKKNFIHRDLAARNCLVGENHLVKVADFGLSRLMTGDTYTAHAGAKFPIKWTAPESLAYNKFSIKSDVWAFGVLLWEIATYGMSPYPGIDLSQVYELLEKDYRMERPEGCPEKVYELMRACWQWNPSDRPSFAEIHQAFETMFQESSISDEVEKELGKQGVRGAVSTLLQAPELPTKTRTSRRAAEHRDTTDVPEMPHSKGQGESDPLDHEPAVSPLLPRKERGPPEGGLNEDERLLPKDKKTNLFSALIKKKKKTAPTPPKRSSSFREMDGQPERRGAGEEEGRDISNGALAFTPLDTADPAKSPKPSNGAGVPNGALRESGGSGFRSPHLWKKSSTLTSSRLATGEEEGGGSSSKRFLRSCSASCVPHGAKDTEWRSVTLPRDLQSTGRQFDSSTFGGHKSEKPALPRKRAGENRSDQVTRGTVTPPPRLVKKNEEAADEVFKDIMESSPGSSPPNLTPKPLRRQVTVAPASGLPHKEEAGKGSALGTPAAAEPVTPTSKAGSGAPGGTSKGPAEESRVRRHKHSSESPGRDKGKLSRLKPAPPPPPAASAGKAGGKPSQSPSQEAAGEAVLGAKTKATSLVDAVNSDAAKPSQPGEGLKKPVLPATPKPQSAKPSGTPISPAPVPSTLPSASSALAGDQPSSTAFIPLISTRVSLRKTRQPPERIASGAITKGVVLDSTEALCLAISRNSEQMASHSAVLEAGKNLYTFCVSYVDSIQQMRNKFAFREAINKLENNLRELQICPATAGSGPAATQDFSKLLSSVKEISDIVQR
Sequence of Bcr/Abl fusion protein (P11274 whole entry, further chain, the tested form may be a part): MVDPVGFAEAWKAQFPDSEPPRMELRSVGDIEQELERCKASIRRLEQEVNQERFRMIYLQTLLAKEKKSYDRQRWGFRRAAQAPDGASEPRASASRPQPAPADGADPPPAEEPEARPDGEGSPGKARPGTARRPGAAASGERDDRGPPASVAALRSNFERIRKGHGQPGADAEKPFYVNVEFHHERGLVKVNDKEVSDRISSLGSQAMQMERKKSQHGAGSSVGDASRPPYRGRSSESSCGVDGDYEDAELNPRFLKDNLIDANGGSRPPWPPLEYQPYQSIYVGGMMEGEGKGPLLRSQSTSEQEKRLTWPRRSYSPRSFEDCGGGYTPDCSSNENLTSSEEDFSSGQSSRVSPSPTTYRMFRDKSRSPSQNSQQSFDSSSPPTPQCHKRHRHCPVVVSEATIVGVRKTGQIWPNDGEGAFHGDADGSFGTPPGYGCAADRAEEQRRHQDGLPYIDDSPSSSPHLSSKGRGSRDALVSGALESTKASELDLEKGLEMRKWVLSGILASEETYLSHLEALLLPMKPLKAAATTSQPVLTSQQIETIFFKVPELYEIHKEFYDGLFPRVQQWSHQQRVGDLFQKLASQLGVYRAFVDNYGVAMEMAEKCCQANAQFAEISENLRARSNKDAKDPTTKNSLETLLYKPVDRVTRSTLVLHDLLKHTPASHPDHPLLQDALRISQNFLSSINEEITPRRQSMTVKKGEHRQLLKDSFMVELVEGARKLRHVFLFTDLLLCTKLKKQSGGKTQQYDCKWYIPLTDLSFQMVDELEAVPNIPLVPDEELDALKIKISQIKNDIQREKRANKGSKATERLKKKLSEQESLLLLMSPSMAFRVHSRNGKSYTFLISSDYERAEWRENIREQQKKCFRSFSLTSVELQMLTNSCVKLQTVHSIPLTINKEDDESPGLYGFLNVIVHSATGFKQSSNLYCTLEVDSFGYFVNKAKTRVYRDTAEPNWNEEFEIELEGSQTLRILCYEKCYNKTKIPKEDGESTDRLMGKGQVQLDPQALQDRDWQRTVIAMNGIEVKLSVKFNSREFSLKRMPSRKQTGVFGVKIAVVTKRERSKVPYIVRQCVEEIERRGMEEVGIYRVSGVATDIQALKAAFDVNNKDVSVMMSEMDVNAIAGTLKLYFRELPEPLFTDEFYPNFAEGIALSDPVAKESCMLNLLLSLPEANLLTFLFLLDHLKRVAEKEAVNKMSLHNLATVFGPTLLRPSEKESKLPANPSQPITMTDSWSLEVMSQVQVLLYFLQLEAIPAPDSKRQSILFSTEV

Row | Structure (SMILES) | IC50 (Bcr/Abl fusion protein) | IC50 (K562)
1 | COc1ccc(C(=O)Nc2ccc(F)c(Cl)c2)cc1Nc1nccc(-c2cccnc2)n1 | 0.00473 µM | –
2 | COc1ccc(C(=O)Nc2cccc(C(F)(F)F)c2)cc1Nc1nccc(-c2cccnc2)n1 | 4.13 µM | –
3 | COc1ccc(C(=O)Nc2ccc(Br)cc2)cc1Nc1nccc(-c2cccnc2)n1 | 0.00479 µM | –
4 | COc1ccc(C(=O)Nc2cccc(F)c2)cc1Nc1nccc(-c2cccnc2)n1 | 0.00321 µM | –
5 | COc1ccc(C(=O)Nc2cc(C(F)(F)F)cc(C(F)(F)F)c2)cc1Nc1nccc(-c2cccnc2)n1 | – | 4.84 µM
6 | COc1ccc(C(=O)Nc2cc(Br)cc(C(F)(F)F)c2)cc1Nc1nccc(-c2cccnc2)n1 | – | 215 µM
7 | COc1ccc(C(=O)Nc2cccc(Cl)c2)cc1Nc1nccc(-c2cccnc2)n1 | 0.0348 µM | 237 µM
8 | COc1ccc(C(=O)Nc2cccc(C(C)=O)c2)cc1Nc1nccc(-c2cccnc2)n1 | – | 237 µM
9 | COc1cccc(NC(=O)c2ccc(OC)c(Nc3nccc(-c4cccnc4)n3)c2)c1 | – | 93.1 µM
10 | COc1ccc(C(=O)Nc2ccncc2)cc1Nc1nccc(-c2cccnc2)n1 | 2.75 µM | 94.5 µM
11 | COc1ccc(C(=O)Nc2ncccn2)cc1Nc1nccc(-c2cccnc2)n1 | 0.00378 µM | –
12 | COc1ccc(C(=O)Nc2nccs2)cc1Nc1nccc(-c2cccnc2)n1 | 0.294 µM | –
13 | COc1ccc(C(=O)Nc2ccc(OCCCN(C)C)cc2)cc1Nc1nccc(-c2cccnc2)n1 | 0.00052 µM | 38.5 µM
14 | COc1ccc(C(=O)Nc2ccc(OCCN(C)C)cc2)cc1Nc1nccc(-c2cccnc2)n1 | 0.00234 µM | –
15 | CCN(CC)CCOc1ccc(NC(=O)c2ccc(OC)c(Nc3nccc(-c4cccnc4)n3)c2)cc1 | 0.00148 µM | –
16 | COc1ccc(C(=O)Nc2ccc(OCCN3CCCC3)cc2)cc1Nc1nccc(-c2cccnc2)n1 | 0.35 µM | 38.6 µM
17 | COc1ccc(C(=O)Nc2ccc(OCCN3CCCCC3)cc2)cc1Nc1nccc(-c2cccnc2)n1 | 1.11 µM | 5.15 µM
18 | COc1ccc(C(=O)Nc2ccc(OCCN3CCOCC3)cc2)cc1Nc1nccc(-c2cccnc2)n1 | 0.0633 µM | –
19 | COc1ccc(C(=O)Nc2ccc(OCCCN3CCOCC3)cc2)cc1Nc1nccc(-c2cccnc2)n1 | 0.00634 µM | –
20 | Cc1cn(-c2cc(NC(=O)c3ccc(C)c(Nc4nccc(-c5cccnc5)n4)c3)cc(C(F)(F)F)c2)cn1 [NILOTINIB] | – | 89.1 µM
